Source: PubChem
This excerpt belongs to a sample that is enriched for hits.
T cruzi repl: blocks replication of Trypanosoma cruzi; T. cruzi beta-gal in NIH3T3, luminescence, 90 h; inhibition, % (concentration not given with the values); 300,000 tested, 1.4% active; AID 1885;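 active means mean inhibition across valid replicates above about 55%, limit read from the data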;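 further: signal also drops with host cell toxicity which is not excluded here; 0% = plate median of DMSO wells and 100% = zero luminescence signal; higher percent means less beta-gal luminescence so fewer parasites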
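compound dosing = single 50 nL compound addition per well in DMSO | material = NIH/3T3 host cells with β-galactosidase reporter T. cruzi | input = 5,000 host fibroblasts per well | timing = ≥90 h infection period, 3 h prior cell attachment | read-out basis = percent inhibition of parasite-derived β-gal signal | detection = GalScreen β-gal luminescence, detergent lysis, 60 min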
L major viab: inhibitors of Leishmania major promastigote growth | 200,000 tested, 9% active | Leishmania major promastigotes, resazurin fluorescence viability | inhibition, % at 10 µM; in the data active means inhibition above about 50%;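 further: promastigotes grown with compound for 44 hours at 28 °C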
Hsp70 act: switches on Hsp70 transcription; HeLa Hsp70 promoter luciferase reporter, luminescence; scaled: vehicle 0, proteasome-inhibitor control 100%; activation, % at 10 µM; 200,000 tested, 0.04% active;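 active means activation above the mean across all tested compounds plus 3 SD, cutoff set per campaign, cut at about 5.5% in these data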;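 further: 100% = MG132 at 30 µM as the positive control and 0% = DMSO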
HSF1 activator: increases HSF-1 driven luciferase reporter signal. NIH3T3-HGL HSF-1 luciferase reporter, MG132, 8 h; 100% = twice DMSO control signal. activation, % at 9 µM. 300,000 tested, 1.7% active;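 active means mean replicate activation of at least 50% with a set share of replicates each reaching 50%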;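 further: 0% = median of the neutral control wells and 100% = twice that signal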
HSF1 inh: HSF1 inhibition. 300,000 tested, 0.77% active. AID 2098. NIH3T3-HGL HSE-luciferase, MG132-induced, luminescence 8 h; stronger effect = lower value. activity change, negative = inhibition, % at 7.5 µM (by protocol);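 active means more than half of replicate wells show activity change below -50%, luminescence cut by over half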;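 further: luciferase reports HSF-1 transcriptional activity via heat shock element; 0% = median of DMSO wells and -100% = zero luminescence signal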
* hit, by the source's call; ? = inconclusive; / = no result given.

SMILES	T cruzi repl	L major viab	Hsp70 act	HSF1 activator	HSF1 inh
CCN(c1ccc(C)cc1C)S(=O)(=O)c1nnc(NC(=O)C(C)(C)C)s1	-7	/	/	-2	0
COc1ccc2[nH]c(=O)c(C(c3nnnn3C(C)(C)C)N(Cc3ccco3)CC3CCCO3)cc2c1 (stereo not given)	9	2	0	7	6
COc1cc(/C=N/Nc2ccc3ccccc3c2)ccc1OC(=O)c1ccco1	9	88*	0	-18	-16
CCCCCCn1c(=O)c(F)cn(Cc2ccc(OC)c([N+](=O)[O-])c2)c1=O	0	91*	0	7	3
O=C(N/N=C/C(Br)=C\c1ccccc1)c1n[nH]c2c1CCC2	-4	54*	2	211*	210
CN(Cc1ccc(OCC(O)CN(C)Cc2ccccc2)cc1)Cc1nccn1C (stereo not given)	6	/	/	20	2
COc1ccc(CNC(=O)c2ccc(Br)cc2)cc1	-8	-1	0	29	8
O=C(N/N=C/c1c[nH]c2ccccc12)c1[nH]c2ccc(Br)cc2c1-c1ccccc1	?	3	0	-38	-21
NC(=O)c1ccc[n+](CCC[n+]2cccc(C(N)=O)c2)c1	-5	-10	0	-2	-3
CCc1ccc(C(=O)/C=C/Nc2ccc(S(=O)(=O)Nc3cnc4ccccc4n3)cc2)cc1	-1	/	/	-6	1
c1ccc2c(c1)CCN(c1ncnc3nc[nH]c13)C2	-3	-5	0	-1	1
Clc1c(CSc2nc3ccccc3o2)nc2sccn12	34	7	0	103*	78
OCCCNc1cc(-c2ccccc2)nc2cc(-c3ccc(F)cc3)nn12	19	/	/	-4	10
S=C(NCCc1ccc(Cl)cc1)NC1CCCCC1	20	/	/	58*	30
CCOc1ccc(CCNc2ccc3nnc(-c4ccccc4)n3n2)cc1OCC	26	77*	0	-7	-5
COc1ccc(C2C(C(=O)NCc3ccccn3)CCC(=O)N2c2cc(OC)c(OC)c(OC)c2)cc1 (stereo not given)	-2	-4	0	0	-2
COc1ccccc1CN(Cc1cc2cc(C)cc(C)c2[nH]c1=O)Cc1nnnn1CC1CCCO1 (stereo not given)	24	56*	0	/	/
Cc1ccccc1C(=O)Nc1ccnn1C1CCN(Cc2cnn(C)c2)CC1	48	/	/	-2	0
Cc1onc(-c2ccccc2)c1-c1n[nH]c(=S)n1-c1ccccc1	-11	-3	0	1	-1
Cc1cc2oc(=O)cc(CN3CCN(Cc4ccc5c(c4)OCO5)CC3)c2cc1C	45	94*	0	-16	1
CCOC(=O)N1CCN(S(=O)(=O)N2CCCC(C(=O)NCCc3ccc(C)cc3)C2)CC1 (stereo not given)	-2	/	/	-1	3
CC1CC(c2ccccc2)NS(=O)(=O)O1 (stereo not given)	-2	/	/	-10	-2
Cc1ccc2cc3cc(C(=O)NCCC(C)C)oc3nc2c1	3	0	0	4	-3
Fc1ccc(Nc2nc(-c3ccncc3)cs2)cc1	47	12	0	4	6
Cc1ccc(O)c(C(=O)c2cnc3c(c2)c(=O)n(C)c(=O)n3C)c1	-1	-3	0	26	3
SMILES	T cruzi repl	L major viab	Hsp70 act	HSF1 activator	HSF1 inh
Cc1ccc(C(=O)Nc2ccc(C)c(S(=O)(=O)Nc3ccccc3Cl)c2)s1	36	84*	0	5	7
COc1cccc(NC(=O)c2cccc(C(=O)Nc3cccc(OC)c3)c2)c1	-22	/	/	16	8
COc1ccc(CC(C)N2CCN(c3ccccc3)CC2)cc1OC (stereo not given)	12	78*	0	-21	2
Cc1cc2c(cc(C(=O)OC(C(=O)NCc3ccco3)C(C)C)n2C)o1 (stereo not given)	8	99*	0	24	1
OCC1(CCCc2ccccc2)CCN(Cc2cnc(N3CCOCC3)s2)CC1	59*	79*	0	11	-4
COc1cc(/C=N\NC(=O)c2ccc(Cn3nc([N+](=O)[O-])c(Cl)c3C)o2)ccc1O	-4	18	0	-1	-2
Cc1ccc(/C(C#N)=C\c2ccc(N3CCOCC3)o2)cc1	58*	9	1	76*	58
C/C(=N\O)c1sc(-c2ccccc2)nc1C	2	10	1	72*	41
NC(=O)c1ccc(NC(=O)COC(=O)/C=C/c2cn(-c3ccccc3)nc2-c2cccnc2)cc1	-14	51*	0	7	-4
O=C(c1ccc2oc(CCCc3ccccc3)nc2c1)N1CCCC1	0	/	/	87*	46
CCCn1c(C)cc(C(=O)COC(=O)c2ccc[nH]c2=O)c1C	7	-2	0	-74	-70*
O=C(CSc1cccc[n+]1[O-])Nc1ccccc1Oc1ccccc1	82*	100*	0	2	-2
COc1cccc(NC(C(=O)Nc2cccc(C(C)=O)c2)c2ccccc2)c1 (stereo not given)	5	38	0	7	9
CCC1(c2ccccc2)NC(=O)N(CC(=O)N(C)Cc2c(F)cccc2Cl)C1=O (stereo not given)	-3	/	/	-7	1
Cc1c(NS(=O)(=O)c2cc(C(=O)NCCN(C)C)ccc2Cl)c(=O)n(-c2ccccc2)n1C	-6	/	/	-80	-74*
O=C(Nc1ccsc1C(=O)O)c1cccc(Oc2ccccc2)c1	-5	/	/	46	21
CCOC(=O)C1=C(CNCCc2ccc(Cl)cc2)NC(=O)NC1c1ccc2c(c1)OCO2 (stereo not given)	57*	80*	0	39	14
Cc1ccc(N(Cc2ccco2)C(=O)c2ccc(N3CCCCC3)c([N+](=O)[O-])c2)cc1	56*	28	0	13	11
O=C(COC(=O)CNC(=O)c1ccc(Cl)cc1)Nc1ccc2c(c1)OCCO2	12	57*	0	1	-2
CC(C)(CC(=O)O)CC(=O)N1CCN(c2cc(C(F)(F)F)nc3ccccc23)CC1	4	/	/	-4	-5
O=C(C1CCC(Cn2c(=S)[nH]c3ccccc3c2=O)CC1)N1CCOCC1 (stereo not given)	-2	-1	0	33	8
CC1CCCN(C(=O)C2(NC(=O)Nc3cccc(F)c3)CCCCC2)C1 (stereo not given)	-10	6	0	-89	-86*
COc1ccc(C(=O)O/N=C(\N)Cc2ccc(Cl)c(Cl)c2)cc1OC	39	81*	0	8	-9
CCc1ccc(/C=C2/SC(N3CCOCC3)=NC2=O)cc1	2	/	/	11	5
COc1ccccc1/C=C1\SC(=S)N(CCC(=O)NC2=NCCS2)C1=O	14	52*	0	-14	-7
SMILES	T cruzi repl	L major viab	Hsp70 act	HSF1 activator	HSF1 inh
Cc1ccccc1NC(=S)N1CCCN(Cc2ccc(F)cc2)C1	22	86*	0	17	3
C/C(N)=C(/C#N)C(=O)CSc1nc2ccccc2c(=O)n1CCCOC(C)C	21	90*	0	10	3
O=C(N/C(=C/c1cccc([N+](=O)[O-])c1)C(=O)N1CCCCC1)c1ccco1	-13	/	/	-12	-9
O=C(c1ccc(-c2ccccc2)cc1)c1ccc([N+](=O)[O-])cc1	20	/	/	2	6
CN1CCN(CC(O)COc2ccc(OCC(O)CN3CCN(C)CC3)cc2)CC1 (stereo not given)	8	0	0	-16	-6
Cc1nnc(N2C(=O)c3cccc4cccc(c34)C2=O)s1	-7	1	-1	-63	-55*
